From ChEMBL document CHEMBL4364301 (Eur J Med Chem, 2019)

Assays:
Assay type in all cases: functional
[1] = test system: CWR22R; assay: Antiproliferative activity against human 22Rv1 cells assessed as T/C value at 3.2 x 10^1 uM incubated for 96 hrs by propidium iodide based 2D monolayer assay
Summary of the method: (§1)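 Cells were kept in RPMI 1640 with 25 mM HEPES, 10% FCS and gentamicin at 37 °C under 5% CO2, and plated at 4,000-20,000 cells/well. After 24 h recovery, compound in medium or medium alone (control wells) was added at 10 half-log concentrations from 0.0032 to 100 µM, in triplicate, with at most 0.3% DMSO. After 96 h, wells were PBS-washed, stained with 7 µg/ml PI and 0.1% Triton X-100, and fluorescence read at 530/620 nm. IC50 came from a 4-parameter fit, geometric mean.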

[2] = test system: CWR22R; assay: Antiproliferative activity against human 22Rv1 cells assessed as T/C value at 3.2 x 10^-1 uM incubated for 96 hrs by propidium iodide based 2D monolayer assay; summary of the method: as §1
[3] = test system: DU-145; assay: Antiproliferative activity against human DU145 cells assessed as T/C value at 3.2 x 10^-3 uM incubated for 96 hrs by propidium iodide based 2D monolayer assay
Summary of the method: (§2)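 After 24 h recovery, compound in medium or medium alone (control wells) was added at 10 half-log concentrations from 0.0032 to 100 µM, in triplicate, with at most 0.3% DMSO. After 96 h, wells were PBS-washed, stained with 7 µg/ml PI and 0.1% Triton X-100, and fluorescence read at 530/620 nm. IC50 came from a 4-parameter fit, geometric mean.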

[4] = test system: CWR22R; assay: Antiproliferative activity against human 22Rv1 cells assessed as T/C value at 1 x 10^2 uM incubated for 96 hrs by propidium iodide based 2D monolayer assay; summary of the method: as §1
[5] = test system: VCaP; assay: Antiproliferative activity against human VCaP cells assessed as T/C value at 3.2 x 10^1 uM incubated for 96 hrs by propidium iodide based 2D monolayer assay
Summary of the method: (§3)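 VCaP cells in RPMI 1640 with 10% FCS at 37 °C, 5% CO2, seeded 4,000–20,000 cells/well and left 24 h before dosing. Compounds from DMSO stocks were diluted in half-log steps in medium, 10 concentrations 0.0032–100 μM, triplicate wells, max 0.3% DMSO. After 96 h, cells were washed, stained with 7 μg/ml propidium iodide plus 0.1% Triton X-100 for 1–2 h at room temperature, and fluorescence read at ex 530/em 620 nm.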

[6] = test system: VCaP; assay: Antiproliferative activity against human VCaP cells assessed as T/C value at 3.2 x 10^-3 uM incubated for 96 hrs by propidium iodide based 2D monolayer assay; summary of the method: as §3
[7] = test system: LNCaP; assay: Antiproliferative activity against human LNCAP cells assessed as T/C value at 1 x 10^-2 uM incubated for 96 hrs by propidium iodide based 2D monolayer assay; summary of the method: as §1
[8] = test system: LNCaP; assay: Antiproliferative activity against human LNCAP cells assessed as T/C value at 1 uM incubated for 96 hrs by propidium iodide based 2D monolayer assay; summary of the method: as §1
[9] = test system: DU-145; assay: Antiproliferative activity against human DU145 cells assessed as T/C value at 1 uM incubated for 96 hrs by propidium iodide based 2D monolayer assay; summary of the method: as §2
[10] = test system: VCaP; assay: Antiproliferative activity against human VCaP cells assessed as T/C value at 1 x 10^-2 uM incubated for 96 hrs by propidium iodide based 2D monolayer assay; summary of the method: as §1
[11] = test system: VCaP; assay: Antiproliferative activity against human VCaP cells assessed as T/C value at 3.2 x 10^-2 uM incubated for 96 hrs by propidium iodide based 2D monolayer assay; summary of the method: as §3
[12] = test system: LNCaP; assay: Antiproliferative activity against human LNCAP cells assessed as T/C value at 1 x 10^1 uM incubated for 96 hrs by propidium iodide based 2D monolayer assay; summary of the method: as §1
[13] = test system: LNCaP; assay: Antiproliferative activity against human LNCAP cells assessed as T/C value at 3.2 x 10^-3 uM incubated for 96 hrs by propidium iodide based 2D monolayer assay; summary of the method: as §1
[14] = test system: DU-145; assay: Antiproliferative activity against human DU145 cells assessed as T/C value at 3.2 x 10^-2 uM incubated for 96 hrs by propidium iodide based 2D monolayer assay; summary of the method: as §2
[15] = test system: DU-145; assay: Antiproliferative activity against human DU145 cells assessed as T/C value at 1 x 10^-1 uM incubated for 96 hrs by propidium iodide based 2D monolayer assay; summary of the method: as §2
[16] = test system: DU-145; assay: Antiproliferative activity against human DU145 cells assessed as T/C value at 1 x 10^-2 uM incubated for 96 hrs by propidium iodide based 2D monolayer assay; summary of the method: as §2
[17] = test system: VCaP; assay: Antiproliferative activity against human VCaP cells assessed as T/C value at 3.2 x 10^-1 uM incubated for 96 hrs by propidium iodide based 2D monolayer assay; summary of the method: as §3
[18] = test system: VCaP; assay: Antiproliferative activity against human VCaP cells assessed as T/C value at 3.2 uM incubated for 96 hrs by propidium iodide based 2D monolayer assay; summary of the method: as §1
[19] = test system: CWR22R; assay: Antiproliferative activity against human 22Rv1 cells assessed as T/C value at 1 uM incubated for 96 hrs by propidium iodide based 2D monolayer assay; summary of the method: as §1
[20] = test system: DU-145; assay: Antiproliferative activity against human DU145 cells assessed as reduction in cell growth incubated for 96 hrs by propidium iodide based 2D monolayer assay; conditions: DU-145, 96 h; summary of the method: as §2
[21] = test system: LNCaP; assay: Antiproliferative activity against human LNCAP cells assessed as T/C value at 3.2 uM incubated for 96 hrs by propidium iodide based 2D monolayer assay; summary of the method: as §1
[22] = test system: CWR22R; assay: Antiproliferative activity against human 22Rv1 cells assessed as T/C value at 3.2 uM incubated for 96 hrs by propidium iodide based 2D monolayer assay; summary of the method: as §1
[23] = test system: VCaP; assay: Antiproliferative activity against human VCaP cells assessed as T/C value at 1 uM incubated for 96 hrs by propidium iodide based 2D monolayer assay; summary of the method: as §1
[24] = test system: DU-145; assay: Antiproliferative activity against human DU145 cells assessed as T/C value at 3.2 uM incubated for 96 hrs by propidium iodide based 2D monolayer assay; summary of the method: as §1
[25] = test system: DU-145; assay: Antiproliferative activity against human DU145 cells assessed as T/C value at 1 x 10^2 uM incubated for 96 hrs by propidium iodide based 2D monolayer assay; summary of the method: as §1
[26] = test system: LNCaP; assay: Antiproliferative activity against human LNCAP cells assessed as T/C value at 1 x 10^2 uM incubated for 96 hrs by propidium iodide based 2D monolayer assay; summary of the method: as §1
[27] = test system: VCaP; assay: Antiproliferative activity against human VCaP cells assessed as T/C value at 1 x 10^2 uM incubated for 96 hrs by propidium iodide based 2D monolayer assay; summary of the method: as §1
[28] = test system: CWR22R; assay: Antiproliferative activity against human 22Rv1 cells assessed as reduction in cell growth incubated for 96 hrs by propidium iodide based 2D monolayer assay; conditions: 22Rv1, 96 h; summary of the method: as §2
[29] = test system: DU-145; assay: Antiproliferative activity against human DU145 cells assessed as T/C value at 3.2 x 10^-1 uM incubated for 96 hrs by propidium iodide based 2D monolayer assay; summary of the method: as §2
[30] = test system: CWR22R; assay: Antiproliferative activity against human 22Rv1 cells assessed as T/C value at 1 x 10^-1 uM incubated for 96 hrs by propidium iodide based 2D monolayer assay; summary of the method: as §1
[31] = test system: CWR22R; assay: Antiproliferative activity against human 22Rv1 cells assessed as T/C value at 1 x 10^1 uM incubated for 96 hrs by propidium iodide based 2D monolayer assay; summary of the method: as §1
[32] = test system: VCaP; assay: Antiproliferative activity against human VCaP cells assessed as reduction in cell growth incubated for 96 hrs by propidium iodide based 2D monolayer assay; summary of the method: as §3

SMILES	T/C [1]	T/C [2]	T/C [3]	T/C [4]	T/C [5]	T/C [6]	T/C [7]	T/C [8]	T/C [9]	T/C [10]	T/C [11]	T/C [12]	T/C [13]	T/C [14]	T/C [15]	T/C [16]	T/C [17]	T/C [18]	T/C [19]	IC50 [20] [µM]	other results
CC(O)(COc1ccc(S(F)(F)(F)(F)F)cc1)C(=O)Nc1cc(C(F)(F)F)cc(C(F)(F)F)c1 (racemic)	7%	110%	103%	4%	4%	105%	92%	89%	117%	102%	96%	8%	92%	106%	109%	104%	91%	30%	109%	6.5	IC70 [20]: 7.99 µM; T/C [21]: 15%; T/C [22]: 52%; T/C [23]: 98%; T/C [24]: 104%; T/C [25]: 1%; T/C [26]: 1%; T/C [27]: 6%; IC50 [28]: 3.2 µM; IC70 [28]: 4.07 µM; T/C [29]: 115%; T/C [30]: 106%; T/C [31]: 13%; IC50 [32]: 2.4 µM; IC70 [32]: 3.22 µM
CC(O)(COc1cc(C(F)(F)F)cc(C(F)(F)F)c1)C(=O)Nc1cccc(S(F)(F)(F)(F)F)c1 (racemic)	4%	105%	107%	2%	4%	97%	96%	101%	123%	87%	87%	2%	89%	114%	114%	104%	91%	33%	102%	9.3	IC70 [20]: 9.59 µM; T/C [21]: 17%; T/C [22]: 102%; T/C [23]: 94%; T/C [24]: 115%; T/C [25]: 0%; T/C [26]: 2%; T/C [27]: 7%; IC50 [28]: 6.5 µM; IC70 [28]: 7.75 µM; T/C [29]: 116%; T/C [30]: 106%; T/C [31]: 13%; IC50 [32]: 2.8 µM; IC70 [32]: 3.24 µM
CC(O)(COc1cc(C(F)(F)F)cc(C(F)(F)F)c1)C(=O)Nc1ccc(S(F)(F)(F)(F)F)cc1 (racemic)	8%	109%	102%	4%	6%	101%	88%	90%	118%	95%	95%	6%	90%	105%	109%	103%	87%	37%	108%	8.6	IC70 [20]: 9.21 µM; T/C [21]: 26%; T/C [22]: 103%; T/C [23]: 88%; T/C [24]: 117%; T/C [25]: 1%; T/C [26]: 3%; T/C [27]: 5%; IC50 [28]: 7 µM; IC70 [28]: 8.27 µM; T/C [29]: 113%; T/C [30]: 104%; T/C [31]: 16%; IC50 [32]: 2.6 µM; IC70 [32]: 4.53 µM
CC(O)(COc1ccccc1C(F)(F)F)C(=O)Nc1ccc(S(F)(F)(F)(F)F)cc1 (racemic)	1 - 3%	69 - 110%	102 - 112%	1 - 2%	3 - 11%	97 - 98%	85 - 89%	25 - 60%	88 - 127%	87 - 102%	87 - 93%	1 - 2%	91 - 100%	108 - 125%	108 - 127%	103 - 119%	73 - 91%	19 - 45%	9 - 81%	7.1	T/C [21]: 2 - 7%; T/C [22]: 2 - 9%; T/C [23]: 58 - 85%; T/C [24]: 15 - 117%; T/C [25]: 1%; T/C [26]: 1 - 2%; T/C [27]: 5 - 10%; IC50 [28]: 1.4 µM; T/C [29]: 107 - 132%; T/C [30]: 93 - 107%; T/C [31]: 1 - 6%; IC50 [32]: 3.1 µM
